Measurements from different studies.
Target: BMP-2-inducible protein kinase (BMP2K, Homo sapiens, UniProt Q9NSY1)

CC#CC(=O)N1CCC[C@H]1c1nc(-c2ccc(C(=O)Nc3ccccn3)cc2)c2c(N)nccn12
inhibition (enzyme activity; inhibitor; 1 µM): 26%

CNS(=O)(=O)c1ccc(Nc2ncc(C(F)(F)F)c(N3CCC[C@](C)(O)C3)n2)c(C)c1
remaining binding (binding; competition with immobilised ligand; 1 µM): 79%

COc1ccc2oc(-c3ccc4nc(N)oc4c3)c/c(=N\c3ccccc3NC(=O)CCN)c2c1
remaining binding (binding; 1 µM): 105%

CCCCC(=O)Nc1ccc(-c2ccc3ncn(CCC)c(=O)c3c2)cn1
remaining binding (binding; competition with immobilised ligand; 0.5 µM): 98%

COc1ccc2[nH]c3c4[nH]c5ccc(OC)cc5c4c4c(c3c2c1)C(=O)NC4=O
remaining binding (binding; 1 µM): 76%

C=CC(=O)N1CCC[C@@H](n2nc(-c3ccc(Oc4ccccc4)cc3)c3c(N)ncnc32)C1
inhibition (enzyme activity; inhibitor; 1 µM): 17%

C[C@]1(O)CCCN(c2nc(Nc3ccc(S(=O)(=O)N[C@H]4CC[C@H](CN5CCN(c6ccc(C7CCC(=O)NC7=O)cc6F)CC5)CC4)cc3Cl)ncc2C(F)(F)F)C1 (some centres unmarked)
remaining binding (binding; competition with immobilised ligand; 1 µM): 99%

C[C@H]1CC[C@H](n2c3cnccc3c3cnc(Nc4ccc5c(n4)CCN(C(=O)CO)C5)nc32)CC1
remaining signal (cell-free assay; 1 µM): 17%
